In brackets after ≈: the same amount, converted by molar mass.
Experiments:
[1] = Metabolic stability in monkey liver microsomes; format: ADME, Macaca mulatta, Microsome; settings: rhesus monkey
[2] = Drug level in Sprague-Dawley rat brain at 3 mg/kg, ip after 4 hrs; format: ADME, organism-based; parameters: dose 3 mg/kg, route intraperitoneal; settings: read-out: Drug uptake
How it was run: (§1)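 Rats given a single 3 mg/kg ip or 100 mg/kg oral dose; plasma and brain concentrations measured over time to assess brain/plasma ratio.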

[3] = Drug level in Sprague-Dawley rat plasma at 3 mg/kg, ip after 1 hr; format: ADME, organism-based; parameters: dose 3 mg/kg, route intraperitoneal; how it was run: as §1
[4] = Aqueous solubility at pH 8; format: physicochemical
[5] = Drug level in Sprague-Dawley rat plasma at 3 mg/kg, ip after 0.5 hr; format: ADME, organism-based; parameters: dose 3 mg/kg, route intraperitoneal; how it was run: as §1
[6] = target: 5-hydroxytryptamine receptor 5A (Homo sapiens) (UniProt P47898); test: Inhibition of human 5HT5 receptor expressed in CHO cells at 100 nM; format: cell-based
[7] = target: 5-hydroxytryptamine receptor 2B (Homo sapiens, UniProt P41595); test: Inhibition of human 5HT2B receptor expressed in CHO cells; format: cell-based
[8] = Drug level in Sprague-Dawley rat brain at 3 mg/kg, ip after 2 hrs; format: ADME, organism-based; parameters: dose 3 mg/kg, route intraperitoneal; settings: read-out: Drug uptake; how it was run: as §1
[9] = Drug level in Sprague-Dawley rat brain at 3 mg/kg, ip after 1 hr; format: ADME, organism-based; parameters: dose 3 mg/kg, route intraperitoneal; settings: read-out: Drug uptake; how it was run: as §1
[10] = Volume of distribution in rat at 1 mg/kg, iv; format: ADME, organism-based; parameters: dose 1 mg/kg, route intravenous; settings: in vivo, read-out: Vdss
[11] = Metabolic stability in rat liver microsomes; format: ADME, Microsome
[12] = Drug level in Sprague-Dawley rat plasma at 100 mg/kg, po after 0.5 hr; format: ADME, organism-based; parameters: dose 100 mg/kg, route oral; how it was run: as §1
[13] = AUC in rat at 10 mg/kg, po; format: ADME, organism-based; parameters: dose 10 mg/kg, route oral; settings: plasma
[14] = target: Beta-2 adrenergic receptor (Homo sapiens) (UniProt P07550); test: Displacement of radio ligand from beta-2 adrenergic receptor at 10 nM
[15] = target: 5-hydroxytryptamine receptor 4 (Homo sapiens) (UniProt Q13639); test: Inhibition of human 5HT4 receptor expressed in CHO cells at 100 nM; format: cell-based
[16] = Half life in dog at 5 mg/kg, po; format: ADME, organism-based, Canis lupus familiaris; parameters: dose 5 mg/kg, route oral; settings: in vivo
[17] = AUC in dog at 1 mg/kg, iv; format: ADME, organism-based, Canis lupus familiaris; parameters: dose 1 mg/kg, route intravenous; settings: plasma
[18] = target: 5-hydroxytryptamine receptor 7 (Homo sapiens, UniProt P34969); test: Displacement of [3H]LSD from human 5HT7 receptor expressed in CHO cells; format: cell-based
How it was run: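 Human 5-HT₇ clone stably expressed in CHO cells; binding measured by [³H]LSD displacement; Ki determined in triplicate.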

[19] = Drug level in Sprague-Dawley rat brain at 100 mg/kg, po after 0.25 hr; format: ADME, organism-based; parameters: dose 100 mg/kg, route oral; settings: read-out: Drug uptake; how it was run: as §1
[20] = Oral bioavailability in dog at 5 mg/kg; format: ADME, organism-based, Canis lupus familiaris; settings: in vivo
[21] = Oral bioavailability in rat at 10 mg/kg; format: ADME, organism-based; settings: in vivo
[22] = Ratio of drug level in brain to plasma in Sprague-Dawley rat at 100 mg/kg, po after 0.25 hr; format: ADME, organism-based; parameters: dose 100 mg/kg, route oral; settings: read-out: BPR
How it was run: (§2)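 Rats given a single dose, 3 mg/kg ip or 100 mg/kg oral; drug concentrations measured in plasma and brain at timed points after dosing; brain/plasma concentration ratio calculated.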

[23] = Drug level in Sprague-Dawley rat plasma at 3 mg/kg, ip after 2 hrs; format: ADME, organism-based; parameters: dose 3 mg/kg, route intraperitoneal; how it was run: as §1
[24] = Ratio of drug level in brain to plasma in Sprague-Dawley rat at 100 mg/kg, po after 0.5 hr; format: ADME, organism-based; parameters: dose 100 mg/kg, route oral; settings: read-out: BPR; how it was run: as §2
[25] = Drug level in Sprague-Dawley rat brain at 100 mg/kg, po after 1 hr; format: ADME, organism-based; parameters: dose 100 mg/kg, route oral; settings: read-out: Drug uptake; how it was run: as §1
[26] = Aqueous solubility at pH 3 to […]; format: physicochemical
[27] = Drug level in Sprague-Dawley rat plasma at 100 mg/kg, po after 1 hr; format: ADME, organism-based; parameters: dose 100 mg/kg, route oral; how it was run: as §1
[28] = Half life in dog at 1 mg/kg, iv; format: ADME, organism-based, Canis lupus familiaris; parameters: dose 1 mg/kg, route intravenous; settings: in vivo
[29] = Half life in rat at 10 mg/kg, po; format: ADME, organism-based; parameters: dose 10 mg/kg, route oral; settings: in vivo
[30] = Drug level in Sprague-Dawley rat brain at 100 mg/kg, po after 0.5 hr; format: ADME, organism-based; parameters: dose 100 mg/kg, route oral; settings: read-out: Drug uptake; how it was run: as §1
[31] = Ratio of drug level in brain to plasma in Sprague-Dawley rat at 100 mg/kg, po after 2 hrs; format: ADME, organism-based; parameters: dose 100 mg/kg, route oral; settings: read-out: BPR; how it was run: as §2
[32] = AUC in dog at 5 mg/kg, po; format: ADME, organism-based, Canis lupus familiaris; parameters: dose 5 mg/kg, route oral; settings: plasma
[33] = organism: Rattus norvegicus; test: Decrease in water intake in schedule-induced polydipsia rat model; format: functional, organism-based
[34] = Drug level in Sprague-Dawley rat brain at 100 mg/kg, po after 2 hrs; format: ADME, organism-based; parameters: dose 100 mg/kg, route oral; settings: read-out: Drug uptake; how it was run: as §1
[35] = Half life in rat at 1 mg/kg, iv; format: ADME, organism-based; parameters: dose 1 mg/kg, route intravenous; settings: in vivo
[36] = target: 5-hydroxytryptamine receptor 1B (Homo sapiens) (UniProt P28222); test: Displacement of [3H]5-HT from human 5HT1B receptor expressed in CHO cells at 1 uM; format: cell-based
Chain of 5-hydroxytryptamine receptor 1B (Homo sapiens) (P28222 whole entry): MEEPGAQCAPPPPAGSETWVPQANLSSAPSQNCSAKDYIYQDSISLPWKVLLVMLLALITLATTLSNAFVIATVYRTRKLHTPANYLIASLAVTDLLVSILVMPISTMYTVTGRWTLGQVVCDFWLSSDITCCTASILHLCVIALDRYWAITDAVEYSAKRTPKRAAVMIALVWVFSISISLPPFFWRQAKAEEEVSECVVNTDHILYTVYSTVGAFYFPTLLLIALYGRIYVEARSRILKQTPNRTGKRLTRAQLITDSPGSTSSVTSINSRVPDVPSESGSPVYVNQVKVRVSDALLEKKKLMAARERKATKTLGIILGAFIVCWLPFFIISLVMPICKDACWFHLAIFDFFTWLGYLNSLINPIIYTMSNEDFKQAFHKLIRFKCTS

Chain of 5-hydroxytryptamine receptor 7 (P34969 whole entry): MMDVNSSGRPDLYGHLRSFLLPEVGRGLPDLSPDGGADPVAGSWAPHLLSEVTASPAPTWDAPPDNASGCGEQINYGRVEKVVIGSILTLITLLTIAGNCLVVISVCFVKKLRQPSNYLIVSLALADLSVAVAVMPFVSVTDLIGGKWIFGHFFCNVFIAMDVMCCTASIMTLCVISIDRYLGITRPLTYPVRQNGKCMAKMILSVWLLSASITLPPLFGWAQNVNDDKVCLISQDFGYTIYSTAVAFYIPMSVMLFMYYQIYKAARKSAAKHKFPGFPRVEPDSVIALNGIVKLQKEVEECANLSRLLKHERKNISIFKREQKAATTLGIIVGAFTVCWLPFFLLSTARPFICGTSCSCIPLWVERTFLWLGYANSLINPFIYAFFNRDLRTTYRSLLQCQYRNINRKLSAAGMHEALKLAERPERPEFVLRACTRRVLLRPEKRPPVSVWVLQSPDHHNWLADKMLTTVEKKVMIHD
Chain of 5-hydroxytryptamine receptor 4 (Homo sapiens) (Q13639 whole entry): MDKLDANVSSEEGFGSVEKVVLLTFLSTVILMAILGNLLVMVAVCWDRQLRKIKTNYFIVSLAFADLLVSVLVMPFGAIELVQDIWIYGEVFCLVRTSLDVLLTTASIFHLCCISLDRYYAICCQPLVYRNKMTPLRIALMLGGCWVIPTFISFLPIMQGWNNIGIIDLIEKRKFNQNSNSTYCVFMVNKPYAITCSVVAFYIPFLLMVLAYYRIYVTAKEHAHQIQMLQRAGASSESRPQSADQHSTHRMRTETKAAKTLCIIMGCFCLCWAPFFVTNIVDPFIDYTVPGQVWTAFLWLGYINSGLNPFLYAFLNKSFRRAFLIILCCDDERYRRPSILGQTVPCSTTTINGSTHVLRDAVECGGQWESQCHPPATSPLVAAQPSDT
Chain of Beta-2 adrenergic receptor (Homo sapiens) (P07550 whole entry, looked up): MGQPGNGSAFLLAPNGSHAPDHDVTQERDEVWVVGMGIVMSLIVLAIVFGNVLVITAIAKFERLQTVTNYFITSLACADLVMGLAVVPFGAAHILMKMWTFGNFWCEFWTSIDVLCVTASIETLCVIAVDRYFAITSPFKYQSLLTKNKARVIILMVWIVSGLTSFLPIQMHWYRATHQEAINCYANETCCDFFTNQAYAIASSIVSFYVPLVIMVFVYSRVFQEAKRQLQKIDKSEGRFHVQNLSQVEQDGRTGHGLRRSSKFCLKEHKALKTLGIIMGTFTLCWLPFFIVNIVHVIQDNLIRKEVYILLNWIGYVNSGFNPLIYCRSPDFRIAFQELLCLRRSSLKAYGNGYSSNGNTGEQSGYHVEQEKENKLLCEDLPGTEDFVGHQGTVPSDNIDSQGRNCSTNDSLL
Chain of 5-hydroxytryptamine receptor 2B (P41595 whole entry): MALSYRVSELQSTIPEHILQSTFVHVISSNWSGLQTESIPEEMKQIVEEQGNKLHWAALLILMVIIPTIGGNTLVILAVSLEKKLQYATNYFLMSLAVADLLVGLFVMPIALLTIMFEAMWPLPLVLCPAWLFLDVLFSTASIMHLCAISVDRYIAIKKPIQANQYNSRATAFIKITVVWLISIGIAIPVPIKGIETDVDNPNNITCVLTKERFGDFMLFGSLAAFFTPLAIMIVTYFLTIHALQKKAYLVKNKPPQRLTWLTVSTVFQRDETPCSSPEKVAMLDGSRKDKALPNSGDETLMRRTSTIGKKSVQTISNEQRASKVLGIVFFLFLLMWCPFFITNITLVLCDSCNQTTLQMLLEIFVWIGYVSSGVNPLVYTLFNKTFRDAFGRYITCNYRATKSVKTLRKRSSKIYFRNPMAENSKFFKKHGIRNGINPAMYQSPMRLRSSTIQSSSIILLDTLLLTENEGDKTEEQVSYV
Chain of 5-hydroxytryptamine receptor 5A (Homo sapiens) (P47898 whole entry): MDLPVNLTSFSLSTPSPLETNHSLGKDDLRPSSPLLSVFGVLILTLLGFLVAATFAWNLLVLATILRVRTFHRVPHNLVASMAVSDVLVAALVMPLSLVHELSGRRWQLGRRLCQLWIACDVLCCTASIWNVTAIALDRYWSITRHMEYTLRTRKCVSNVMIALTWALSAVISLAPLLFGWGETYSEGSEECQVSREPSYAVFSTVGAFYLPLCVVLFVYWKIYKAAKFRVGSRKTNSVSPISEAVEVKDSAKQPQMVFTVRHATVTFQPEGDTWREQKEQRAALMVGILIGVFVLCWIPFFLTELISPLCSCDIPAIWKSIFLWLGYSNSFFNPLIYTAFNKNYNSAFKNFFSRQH

NCCc1cn(S(=O)(=O)c2c(Cl)nc3sccn23)c2ccccc12
half-life [1]: 6.4 min
concentration at 4 h [2]: 6 ng/mL
concentration at 1 h [3]: 21 ng/mL
solubility [4]: 240 µg/mL (≈ 630 µM)
concentration at 0.5 h [5]: 66 ng/mL
inhibition [6]: < 50%
Ki [7]: 458 nM
concentration at 2 h [8]: 1.1 ng/mL
concentration at 1 h [9]: 14.2 ng/mL
Vd [10]: 24 L/kg
half-life [11]: 8 min
concentration at 0.5 h [12]: 356 ng/mL
AUC [13]: 190 ng·h/mL
Activity [14]: < 50%
inhibition [15]: < 50%
half-life [16]: 396 min
AUC [17]: 520 ng·h/mL
Ki [18]: 679 nM
concentration at 0.25 h [19]: 12.5 ng/mL
bioavailability [20]: 55%
bioavailability [21]: 23%
Kp at 0.25 h [22]: 0.1
concentration at 2 h [23]: 3.2 ng/mL
Kp at 0.5 h [24]: 0.55
concentration at 1 h [25]: 45.1 ng/mL
solubility [26]: > 10000 µg/mL
concentration at 1 h [27]: 312 ng/mL
half-life [28]: 174 min
half-life [29]: 186 min
concentration at 0.5 h [30]: 194 ng/mL
Kp at 2 h [31]: 0.25
AUC [32]: 1430 ng·h/mL
Activity [33]: Dose-dependent effect
concentration at 2 h [34]: 59.6 ng/mL
half-life [35]: 324 min
Activity [36]: 36%
